An excerpt weighted towards active compounds, which were near 5.1% of everything screened.
STAT3 inh-1 = STAT3 signaling inhibition; AID 862; U3A cells, IL-6 STAT3-luciferase reporter, luminescence; host cell line lacks STAT1; hit rate 0.89% among 190,000; inhibition, % at 5.5 µM;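 active = inhibition above the mean inhibition across all screened compounds plus 3 SD, cut at about 44% in these data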;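 also: 0% = DMSO only wells and 100% = 100 µM nifuroxazide control wells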
STAT1 act-1 = STAT1 signaling activation | NIH 3T3 STAT1-luciferase reporter, IFN-gamma, luminescence; 100% = IFN-gamma alone, no compound | activation (% of control), % at 5.5 µM | hit rate 2.6% among 200,000 | AID 932;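 active = activation above the screen-wide mean activation plus 3 SD, cut at about 130% in these data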;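 also: raw ratio to IFN-gamma control signal so 100% means no change and 0% no light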
APP 5'UTR act = APP 5'UTR luciferase reporter activation | SH-SY5Y APP 5'UTR luciferase reporter, luminescence; zero percent = DMSO vehicle wells | activation, % at 2 µM | hit rate 1% among 190,000 | AID 1276;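 active = activation above a set limit, based on mean plus 3 SD of controls, cut at about 140% in these data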
STAT3 act-1 = increases IL-6 driven STAT3 reporter signal; U3A cells, IL-6 STAT3-luciferase reporter, luminescence; 100% = signal with IL-6 EC80 alone; hit rate 0.91% among 190,000; activation (% of control), % at 5.6 µM;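 active = activation above the screen-wide mean of compound activation plus 3 SD, cut at about 130% in these data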;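 also: 0% = background luminescence of wells with medium and substrate only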
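system = STAT3-luciferase reporter U3A cells | reagent = IL-6 stimulus at 33 ng/mL final | timing = 1 h compound pre-exposure, 6 h IL-6 stimulation, 37 °C | measured by = luminescence | evaluation = % activation versus median of IL-6-stimulated wells | control set = IL-6-only wells as 100% reference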
NF-kB expr up = compounds increasing NF-kB expression in human neuronal cells; fold change at 12.5 µM; NF-kB reporter expression; stronger effect = higher value; AID 1239; hit rate 1.6% among 190,000; in the data active = fold change above about 3.3
STAT1 inh-1 = reduces IFN-gamma driven STAT1 reporter signal; hit rate 0.35% among 200,000; NIH 3T3 STAT1-luciferase reporter, luminescence; inhibition, % at 5.5 µM;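 active = inhibition above a set limit, the mean inhibition across all tested compounds plus 3 SD, cut at about 34% in these data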;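 also: 0% = IFN-gamma with DMSO and 100% = IFN-gamma with 300 µM nifuroxazide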
STAT3 inh-2 = confirmation of STAT3 signaling inhibitors; shares compounds with STAT3 inh-1; U3A cells, IL-6 STAT3 luciferase reporter, luminescence; cell line lacks STAT1; inhibition, % at 5.7 µM; hit rate 45% among 1,200;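 active = inhibition above the hit cutoff computed for the primary STAT3 screen, cut at about 44% in these data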;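 also: 0% = IL-6 plus DMSO and 100% = IL-6 plus nifuroxazide control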
NFkB inh 2 = NF-kappaB inhibition in STAT3 inhibitor counter-screen; shares compounds with STAT3 inh-1; HEK293T NF-kB luciferase reporter, TNF-alpha induced; inhibition, % at 5.7 µM; hit rate 36% among 1,200;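 active = inhibition above the mean of solvent-only control wells plus 3 SD, cutoff set per campaign, cut at about 13% in these data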;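 also: 0% = TNF-alpha with DMSO and 100% = TNF-alpha with MG high control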
STAT1 inh 2 = STAT1 inhibition in STAT3 inhibitor counter-screen; shares compounds with STAT3 inh-1; NIH 3T3 STAT1-luciferase reporter, IFN-gamma induced, luminescence; inhibition, % at 5.7 µM; hit rate 27% among 1,200; AID 1317;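 active = inhibition above the mean plus 3 SD of solvent-only control wells, limit set per screening run, cut at about 16% in these data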;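 also: 0% = DMSO with IFN-gamma and 100% = nifuroxazide control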
STAT3 act-2 = STAT3 activation, confirmation assay. shares compounds with STAT3 act-1. U3A STAT3-luciferase reporter, IL-6 potentiation, luminescence; U3A cells lack STAT1; 100 means same as IL-6 alone. potentiation (% of control), % at 5.7 µM. hit rate 64% among 1,200. AID 1267;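 active = percent activation of the STAT3 luciferase reporter above a set limit taken from the earlier primary screen, cut at about 130% in these data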;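 also: 0% = background signal of medium plus substrate and 100% = median of IL-6 with DMSO wells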
NFkB act STAT3ct = activates NF-kappaB, counter-screen to STAT3 activators. activation (% of control), % at 5.7 µM. shares compounds with STAT3 act-1. human cells, NF-kappaB reporter activation. hit rate 11% among 1,200; in the data active = activation above about 120%;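 also: reporter induced by TNF-alpha stimulation; 100% = median of stimulated DMSO wells and 0% = no signal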
STAT1 act-2 = activates STAT1, counter-screen to STAT3 activators. shares compounds with STAT3 act-1. NIH 3T3 STAT1-luciferase reporter, IFN-gamma, luminescence. activation (% of control), % at 5.7 µM. hit rate 13% among 1,200. AID 1318;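 active = activation above the solvent-only control well mean plus 3 SD, set per screening run, cut at about 120% in these data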;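 also: 100% = IFN-gamma with DMSO median signal so 100% means no change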
STAT1 inh-2 = STAT1 inhibition, confirmation assay; shares compounds with STAT1 inh-1; NIH 3T3 STAT1-luciferase reporter, IFN-gamma, luminescence; inhibition, % at 5.5 µM; hit rate 55% among 200;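 active = triplicate mean inhibition exceeding the hit cutoff computed for the primary STAT1 screen, cut at about 35% in these data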;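 also: 0% = DMSO with IFN-gamma and 100% = 300 µM nifuroxazide with IFN-gamma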
NFkB inh STAT1ct = NF-kappaB inhibition in STAT1 inhibitor counter-screen; shares compounds with STAT1 inh-1; hit rate 30% among 200; HEK293T NF-kB luciferase reporter, TNF-alpha induced, luminescence; inhibition, % at 5.7 µM; AID 1303;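 active = inhibition above the mean of solvent-only control wells plus 3 SD of those wells, cut at about 15% in these data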;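 also: 0% = DMSO with TNF-alpha and 100% = MG-132 control with TNF-alpha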
STAT3 inh STAT1c = inhibits STAT3, counter-screen to STAT1 inhibitors; shares compounds with STAT1 inh-1; U3A cells, IL-6 STAT3 luciferase reporter, luminescence; cells lacking STAT1; hit rate 20% among 200; AID 1310; inhibition, % at 5.7 µM;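 active = inhibition above the mean of solvent-only control wells plus 3 SD, set per campaign, cut at about 25% in these data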;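 also: 0% = IL-6 plus DMSO and 100% = IL-6 plus nifuroxazide control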
STAT1 act conf = confirmation of STAT1 signaling activators | hit rate 97% among 1,200 | shares compounds with STAT1 act-1 | AID 1262 | activation (% of control), % at 5.7 µM | NIH 3T3 STAT1-luciferase reporter, IFN-gamma potentiation, luminescence; 100% = IFN-gamma EC80 alone, no compound;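 active = activation above a set limit carried over from the earlier primary STAT1 screen, cut at about 140% in these data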;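 also: simple ratio to median IFN-gamma plus DMSO wells so 0% means no light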
NFkB act = NF-kappaB activation in STAT1 activator counter-screen; shares compounds with STAT1 act-1; HEK293T NF-kB luciferase reporter, TNF-alpha stimulated, luminescence; 100% = TNF-alpha with vehicle only; activation (% of control), % at 5.7 µM; hit rate 43% among 1,200;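 active = activation above the mean of solvent-only control wells plus 3 SD, set per campaign, cut at about 130% in these data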;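 also: TNF-alpha given at a submaximal dose yielding about 80% of full reporter signal; values are well signal over median control so 100% means no change and 0% no light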
STAT3 act 2 = counter-screen for STAT1 activators: human STAT3 activation; shares compounds with STAT1 act-1; U3A cells STAT3-luciferase reporter, IL-6, luminescence; cells lack STAT1; 100 = IL-6 alone, no compound effect; activation (% of control), % at 5.7 µM; hit rate 46% among 1,200; AID 1316;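 active = activation above the solvent-only control well mean plus 3 SD, set per plate batch, cut at about 110% in these data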;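 also: 0% = no luminescence and 100% = median IL-6 plus DMSO wells; higher means more STAT3 reporter activation so hits are non-selective activators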
Active calls of the source: *; . = no result shown.

SMILES	STAT3 inh-1	STAT1 act-1	APP 5'UTR act	STAT3 act-1	NF-kB expr up	STAT1 inh-1	others
CN(C)C(CNC(=O)Cc1c(Cl)cccc1Cl)c1ccccc1 (stereo not given)	4	99	5	104	0.91	0
CC(=O)c1ccc2c(c1)OCO2	16	93	-4	96	1.2	7
CCCCn1c(=O)c(C(=O)Nc2ccccc2S(N)(=O)=O)c(O)c2ccccc21	-7	110	12	110	1.5	-9
CC1(C)CC(=O)C(C=NCCN2CCN(C(=O)Cc3ccc(F)cc3)CC2)=C(O)C1	0	67	-15	104	1.1	34*	STAT1 inh-2=0;NFkB inh STAT1ct=-4;STAT3 inh STAT1c=-7
COc1ccc2c(c1)CC1(CN2C)C(=O)NC(=O)N(c2ccc(C)cc2)C1=O (stereo not given)	-13	98	-2	117	1	3
CCCCCCn1c(O)c(C=NC2CCN(Cc3ccccc3)CC2)c(=O)[nH]c1=O	33	108	-20	72	0.53	-5
CN1C2CCC1/C(=C/c1ccccn1)C(=O)/C2=C\c1ccccn1	53*	209*	-95	57	0.47	-118	STAT3 inh-2=32;NFkB inh 2=-71;STAT1 inh 2=-262;STAT1 act conf=477*;NFkB act=252*;STAT3 act 2=57
Cc1ccc(-n2cc(CNC(C)Cc3cnccn3)c(-c3cccc(C)c3)n2)cc1 (stereo not given)	15	106	1	90	0.73	-8
C[C@H]1C[C@@H](C)C(=O)[C@@H]([C@H](O)CC2CC(=O)NC(=O)C2)C1	.	23	-45	.	3	84*	STAT1 inh-2=41*;NFkB inh STAT1ct=76*;STAT3 inh STAT1c=91*
CC(=O)Nc1ccccc1C(=O)OCC(=O)c1ccc2c(c1)OCCO2	-6	175*	77	110	0.63	-83	STAT1 act conf=203*;NFkB act=120;STAT3 act 2=116*
CCc1ccc(-c2nn(Cc3ccccc3)cc2C=O)cc1	-19	170*	133	122	4.1*	-75	STAT1 act conf=158*;NFkB act=128;STAT3 act 2=121*
OC1/C(=C/c2ccccc2C(F)(F)F)N2CCC1CC2 (stereo not given)	0	96	1	110	1.2	2
[N-]=[N+]=CC(=O)OC[C@H](N)C(=O)O	2	94	13	100	1.1	6
COc1ccc2c(c1)CC1(CN2C)C(=O)NC(=O)N(c2ccc(F)cc2)C1=O (stereo not given)	-58	99	20	150*	1.1	1	STAT3 act-2=134*;NFkB act STAT3ct=104;STAT1 act-2=108
CC1=NN(c2ccccc2)C(=O)C1/C=C1\C(=O)NC(=O)N(c2ccc(C)c(C)c2)C1=O (stereo not given)	-74	98	-14	162*	0.91	2	STAT3 act-2=130;NFkB act STAT3ct=99;STAT1 act-2=99
CCCCN1C(=O)NC(=O)C2(Cc3c(nc4ccccn4c3=O)N3CCc4ccccc4C32)C1=O (stereo not given)	-44	101	7	142*	0.54	-1	STAT3 act-2=143*;NFkB act STAT3ct=106;STAT1 act-2=103
CC(=O)Nc1ccccc1C(=O)OCc1ccc(F)cc1	3	175*	6	104	0.97	-83	STAT1 act conf=125;NFkB act=109;STAT3 act 2=97
COc1ccc(/C=C2/C(=O)NC(=O)N(c3ccc(C)c(C)c3)C2=O)cc1CN1C(=O)c2ccccc2C1=O	18	93	11	87	1.1	8
O=c1[nH]c(=O)n(CCC2=CCCCC2)c(O)c1C=NC1CCN(Cc2ccccc2)CC1	62*	100	-4	52	1.2	0	STAT3 inh-2=69*;NFkB inh 2=30*;STAT1 inh 2=8
Cc1ccc(-n2c(-c3cccs3)nc3ccccc3c2=O)cc1	9	102	0	99	0.98	-2
O=c1[nH]c(=S)[nH]c(O)c1N=Nc1cc2c(cc1[N+](=O)[O-])OCO2	8	95	-13	99	1.1	4
O=c1c2ccccc2nc(/C=C/c2ccc([N+](=O)[O-])o2)n1-c1ccc(O)cc1	25	326*	-80	81	1.6	-246	STAT1 act conf=175*;NFkB act=154*;STAT3 act 2=101
CC1=NN(c2ccccc2)C(=O)C1/C=C1\C(=O)NC(=O)N(c2cc(C)cc(C)c2)C1=O (stereo not given)	-68	94	7	159*	1.1	0	STAT3 act-2=142*;NFkB act STAT3ct=105;STAT1 act-2=103
C=Cn1ccnc1P(=S)(c1nccn1C=C)C1CCCCC1	2	96	-13	102	1.1	4
CC1=NN(c2ccccc2)C(=O)/C1=C/c1c(O)[nH]c(=O)[nH]c1=O	-47	104	13	143*	1.7	-4	STAT3 act-2=135*;NFkB act STAT3ct=105;STAT1 act-2=104
Cc1nn(Cc2ccccc2)c(C)c1C(=O)O	-2	100	21	103	0.98	1
CN1C(=O)/C(=C/c2ccc(N3CCCCCC3)o2)C(=O)NC1=S	-24	166*	28	122	2.4	-74	STAT1 act conf=213*;NFkB act=148*;STAT3 act 2=126*
Nc1ccccc1C(=O)OCC(=O)N1CCc2ccccc21	4	154*	13	97	2.2	-57	STAT1 act conf=168*;NFkB act=116;STAT3 act 2=97
N#CSCC(=O)N1c2ccccc2CCc2ccccc21	-1	96	-19	101	1.1	5
Cc1c(N=Nc2c(O)n(C)c(=O)n(C)c2=O)c(=O)n(-c2ccccc2)n1C	7	98	21	96	0.92	2
